Test results reported in ChEMBL document CHEMBL3112392, “Cytotoxicity and DNA binding property of triphenylethylene-coumarin hybrids with two amino side chains” (Bioorg Med Chem Lett, 2014).
The source made the active and inactive calls. The calls are words filed in the database; no cut-off is given here.

Legend:
[1] = Cytotoxicity against mouse skull osteoblasts at 40 uM after 48 hrs by MTT assay relative to control; type: cell-based; settings: osteoblast
How it was run: (§1)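 Primary osteoblasts were isolated from newborn mouse skull and exposed to compounds at five concentrations for 48 h. Induced cell death was measured by MTT assay and expressed as % cytotoxicity.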

DNA [2] = assay: Binding affinity to calf thymus DNA assessed as intercalation at 20 uM after 10 mins measured at 350 to 500 nm wavelength by circular dichroism spectroscopic analysis; type: nucleic-acid assay; settings: Bos taurus
How it was run: (§2)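 Circular dichroism: spectra of Ct-DNA (5.0 × 10^-5 M) recorded with or without compound (2.0 × 10^-5 M). Buffer was 10 mM phosphate pH 7.4 with 50 mM NaCl and 2% DMSO, at 25 °C.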

DNA [3] = assay: Binding affinity to calf thymus DNA assessed as change in melting temperature at 5 uM after 10 mins by thermal denaturation assay; type: nucleic-acid assay; settings: Bos taurus
DNA [4] = assay: Binding affinity to calf thymus DNA after 10 mins by Stern-Volmer plot analysis; type: nucleic-acid assay; settings: Bos taurus
How it was run: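 Fluorescence titration: 5.0 × 10^-5 M compound in 10 mM phosphate buffer pH 7.4 with 50 mM NaCl and 2% DMSO at 25 °C, Ct-DNA added stepwise. Excitation wavelength set per compound (318–339 nm); excitation and emission slits 10.0 nm; emission read near 455 nm. F/F0 plotted against Ct-DNA concentration and analysed by Stern–Volmer plot.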

HeLa = assay: Cytotoxicity against human HeLa cells after 48 hrs by MTT assay; type: functional, cell-based
How it was run: (§3)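 Antiproliferative screen in human tumour lines; IC50 values derived, with cisplatin as positive control.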

[5] = Cytotoxicity against mouse skull osteoblasts at 20 uM after 48 hrs by MTT assay relative to control; type: cell-based; settings: osteoblast; how it was run: as §1
K562 = assay: Cytotoxicity against human K562 cells after 48 hrs by MTT assay; type: functional, cell-based; settings: for IC50: K562, 48 h; how it was run: as §3
DNA [6] = assay: Binding affinity to calf thymus DNA assessed as increase in intensity of positive band at 20 uM after 10 mins measured at 277 nm wavelength by circular dichroism spectroscopic analysis; type: nucleic-acid assay; settings: Bos taurus; how it was run: as §2
[7] = Cytotoxicity against mouse skull osteoblasts at 10 uM after 48 hrs by MTT assay relative to control; type: cell-based; settings: osteoblast; how it was run: as §1
[8] = Cytotoxicity against mouse skull osteoblasts at 1 uM after 48 hrs by MTT assay relative to control; type: cell-based; settings: osteoblast; how it was run: as §1
[9] = Cytotoxicity against mouse skull osteoblasts at 100 uM after 48 hrs by MTT assay relative to control; type: cell-based; settings: osteoblast; how it was run: as §1
DNA [10] = assay: Binding affinity to calf thymus DNA assessed as decrease in intensity of negative band at 20 uM after 10 mins measured at 246 nm wavelength by circular dichroism spectroscopic analysis; type: nucleic-acid assay; settings: Bos taurus; how it was run: as §2
MCF7 = assay: Cytotoxicity against human MCF7 cells after 48 hrs by MTT assay; type: functional, cell-based; settings: for IC50: MCF7, 48 h; how it was run: as §3
DNA [11] = assay: Binding affinity to calf thymus DNA assessed as hyperchromicity at 10 uM after 10 mins by UV-vis spectrophotometric analysis; type: nucleic-acid assay; settings: Bos taurus
How it was run: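 UV–vis absorption titration: 1.0 × 10^-5 M compound in 10 mM phosphate buffer pH 7.4 with 50 mM NaCl and 2% DMSO at 25 °C, with increasing Ct-DNA. Spectral changes were followed, and binding was fitted at the absorption maximum.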

A549 = assay: Cytotoxicity against human A549 cells after 48 hrs by MTT assay; type: functional, cell-based; settings: A549, 48 h; how it was run: as §3
DNA [12] = assay: Binding affinity to calf thymus DNA assessed as melting temperature at 5 uM after 10 mins by thermal denaturation assay (reference value: 67 degC); type: nucleic-acid assay; settings: Bos taurus

Row | Activity (DNA [2]) | ΔTm (DNA [3]) [°C] | Kb (DNA [4]) | Activity (DNA [6]) | Activity (DNA [10]) | Activity (DNA [11]) [%] | Tm (DNA [12]) [°C] | SMILES | Activity [1] [%] | IC50 (HeLa) [µM] | Activity [5] [%] | IC50 (K562) [µM] | Activity [7] [%] | Activity [8] [%] | Activity [9] [%] | IC50 (MCF7) [µM] | IC50 (A549) [µM] | Activity (K562) | Activity (MCF7)
1 | Active | 1.7 | 6 ×10³ /M | Active | Active | 8 | 68.8 | CCN(CC)CCOc1ccc(-c2c(-c3ccccc3)c3ccc(OCCN(CC)CC)cc3oc2=O)cc1 | 15.8 | 9.58 | 3.7 | 2.73 | -1.5 | -7.2 | 31.7 | 5.95 | 8.97 |  | 
2 |  |  |  |  |  |  |  | CN(C)CCOc1ccc(-c2c(-c3ccccc3)c3ccc(OCCN(C)C)cc3oc2=O)cc1 | 13.8 | 8.49 | 4.3 | 7.19 | -0.2 | -0.6 | 31.5 | 6.99 | 9.13 |  | 
3 |  |  |  |  |  |  |  | O=c1oc2ccccc2c(-c2ccc(OCCN3CCOCC3)cc2)c1-c1ccc(OCCN2CCOCC2)cc1 |  | > 100 |  | > 100 |  |  |  | > 100 | > 100 |  | 
4 |  |  |  |  |  |  |  | O=c1oc2cc(OCCN3CCOCC3)ccc2c(-c2ccccc2)c1-c1ccc(OCCN2CCOCC2)cc1 |  | > 100 |  | > 100 |  |  |  | > 100 | > 100 |  | 
5 |  |  |  |  |  |  |  | O=c1oc2cc(OCCN3CCCC3)ccc2c(-c2ccccc2)c1-c1ccc(OCCN2CCCC2)cc1 | 16.4 | 4.7 | 5.2 | 5.46 | -5.6 | -2.5 | 32.8 | 6.63 | 7.35 |  | 
6 | Active | 3 | 1.2 ×10⁴ /M | Active | Active | 16 | 70 | O=c1oc2ccccc2c(-c2ccc(OCCN3CCCCC3)cc2)c1-c1ccc(OCCN2CCCCC2)cc1 | 22.3 | 4.36 | 10.6 | 5.44 | 1.6 | -3.2 | 40.3 | 4.29 | 7.28 |  | 
7 |  |  |  |  |  |  |  | CN(C)CCOc1ccc(-c2c(-c3ccc(OCCN(C)C)cc3)c3ccccc3oc2=O)cc1 |  | > 100 |  | 99.6 |  |  |  | 71.6 | > 100 |  | 
8 |  |  |  |  |  |  |  | O=c1oc2cc(O)ccc2c(-c2ccccc2)c1-c1ccc(O)cc1 |  |  |  |  |  |  |  |  |  | inactive | inactive
9 | Active | 4.5 | 1 ×10⁴ /M | Active | Active | 17 | 71.5 | CCN(CC)CCOc1ccc(-c2c(-c3ccc(OCCN(CC)CC)cc3)c3ccccc3oc2=O)cc1 |  | 45.2 |  | 56.2 |  |  |  | 50.1 | 46.3 |  | 
10 | Active | 4 | 1.4 ×10⁴ /M | Active | Active | 17 | 71 | CN1CCN(CCOc2ccc(-c3c(-c4ccc(OCCN5CCN(C)CC5)cc4)c4ccccc4oc3=O)cc2)CC1 |  | 60.5 |  | 53.2 |  |  |  | 78.3 | 55.6 |  | 
11 |  |  |  |  |  |  |  | O=c1oc2ccccc2c(-c2ccc(O)cc2)c1-c1ccc(O)cc1 |  |  |  |  |  |  |  |  |  | inactive | inactive
12 | Active | 1.2 | 7 ×10³ /M | Active | Active | 6 | 68.2 | O=c1oc2cc(OCCN3CCCCC3)ccc2c(-c2ccccc2)c1-c1ccc(OCCN2CCCCC2)cc1 | 18.6 | 5.08 | 4.9 | 4.9 | 3.7 | -6.5 | 33.4 | 6.53 | 5.21 |  | 
13 | Active | 2.2 | 5.2 ×10³ /M | Active | Active | 8 | 69.2 | CN1CCN(CCOc2ccc(-c3c(-c4ccccc4)c4ccc(OCCN5CCN(C)CC5)cc4oc3=O)cc2)CC1 | 14.6 | 3.68 | 3.2 | 3.23 | 0.6 | -2.4 | 31.6 | 3.47 | 4.7 |  | 
14 |  |  |  |  |  |  |  | O=c1oc2ccccc2c(-c2ccc(OCCN3CCCC3)cc2)c1-c1ccc(OCCN2CCCC2)cc1 | 20.4 | 8.25 | 8.4 | 7.54 | -0.5 | 0.1 | 39.5 | 16.6 | 8.79 |  | 
